Rows were chosen to be rich in hits. Some 1.6% of all compounds tested hit in one or more screens of this group.
PLCg1 inh – blocks human PLC-gamma1 enzyme activity | purified PLC-gamma1, fluorogenic substrate, fluorescence | 370,000 tested, 0.84% active | AID 720700 | inhibition, % at 12.2 µM; in the data active = inhibition above about 9.5%
proCasp3 act – activators of human procaspase-3 | recombinant procaspase-3 D3A, Ac-DEVD-pNA absorbance 405 nm | P42574 | activation, % at 8.5 µM | AID 463141 | 330,000 tested, 0.11% active;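 active = activation above the mean of all tested compounds plus 3 SD, cut at about 21% in these data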;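 also: 0% = DMSO alone and 100% = DMSO wells spiked with extra 5 µM PC-3 D3A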
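System: Procaspase-3 D3A mutant. Medium: Zinc-free 300 mM NaCl, 50 mM HEPES, 0.01% Triton X-100. Schedule: 1 h preincubation plus 2 h reaction at 25 °C. Measured by: 405 nm absorbance of p-nitroaniline, reads at 0 and 120 min. Read-out: percent activation relative to control range.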
proCasp7 act – counter-screen: procaspase-7 (human) activation; AID 463210; activation, % at 8.5 µM; P55210; 330,000 tested, 0.093% active; recombinant procaspase-7, Ac-DEVD-pNA absorbance 405 nm; D23A/D198A/D206A triple mutant, cannot self-cleave; scale: DMSO 0, 5 µM enzyme 100;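 active = percent activation above the screen-wide mean plus 3 SD, cut at about 25% in these data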
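Replicates: singlicate. Assay system: Procaspase-7 triple mutant (PC-7 D3A). Signal: 405 nm absorbance of p-nitroaniline. Times: 1 h preincubation, 2 h reaction. Buffer or medium: Zinc-free HEPES pH 7.4 with 300 mM NaCl, 0.01% Triton X-100. Also added: DEVD-pNA substrate. Benchmarks: DMSO wells as 0%, DMSO with 5 µM added PC-7 as 100%.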
PLCb3 inh – PLC-beta3 (human) inhibition, primary screen; Q01970; Purified PLC-beta3, fluorogenic substrate, fluorescence; AID 720704; inhibition, % at 12.2 µM; 370,000 tested, 0.18% active;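 also: 0% = median of compound wells on plate and 100% = full blocker control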
HGIII-sPLA2 inh – Inhibits HGIII-sPLA2 liposome hydrolysis, primary screen; Q9NZ20; inhibition, % at 12.2 µM; 370,000 tested, 0.56% active; QFRET BODIPY PC-A2 liposome hydrolysis, fluorescence;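 active = inhibition above mean plus 3 SD of compounds lying within the high and low control bounds, cut at about 19% in these data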;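 also: 0% = median of test compound wells and 100% = no enzyme DMSO wells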
PLCgamma1 ctr – PLC-gamma1 inhibition, counter-screen for PLC-beta3 hits; 3,300 tested, 3.1% active; shares compounds with PLCg1 inh; purified PLC-gamma1, fluorogenic substrate, fluorescence; inhibition, % at 12.3 µM; in the data active = inhibition above about 9.5%
PLCb3 confirm – confirmation of human PLC-beta3 inhibitors. AID 743261. 3,300 tested, 1% active. inhibition, % at 12.3 µM. purified PLC-beta3, fluorogenic substrate fluorescence. shares compounds with PLCg1 inh
* marks the source's active call; other numbers are inactive results. Rule as the data show it, unless noted: active = inhibition above about 11%; inactive = the rest.

Screening COc1ccc(C(CC(=O)c2ccccc2)CC(=O)c2ccccc2)cc1 returned PLCg1 inh 13*, proCasp3 act 4, proCasp7 act 9, PLCb3 inh -4, HGIII-sPLA2 inh -9, PLCgamma1 ctr 6 and PLCb3 confirm 3.
Screening COc1ccc(C(=O)N2CCN(C3CCC(c4ccccc4)CC3)CC2)cc1OC (stereo unspecified) returned PLCg1 inh 15*, proCasp3 act -4, proCasp7 act 4, PLCb3 inh 5, HGIII-sPLA2 inh -10, PLCgamma1 ctr -12 and PLCb3 confirm -2.
For O=C(NCCCN1CCOCC1)C(=O)NCCc1ccccc1 the results were PLCg1 inh 12*, proCasp3 act 4, proCasp7 act 14, PLCb3 inh 5, HGIII-sPLA2 inh 7, PLCgamma1 ctr -4 and PLCb3 confirm 0.
Cc1cccc(-n2ncc3c(N)ncnc32)c1 was read as PLCg1 inh 10*, proCasp3 act -6, proCasp7 act 1, PLCb3 inh 12*, HGIII-sPLA2 inh 13, PLCgamma1 ctr -3 and PLCb3 confirm 0.
`Cc1cc(C)n(CCOc2nonc2N)n1` gave PLCg1 inh 11*, proCasp3 act 7, proCasp7 act 6, PLCb3 inh 12*, HGIII-sPLA2 inh 4, PLCgamma1 ctr -3 and PLCb3 confirm 0.
C/C(=N\O)c1c(O)cc(-c2ccccc2)n(-c2ccccc2)c1=O was read as PLCg1 inh -2, proCasp3 act 7, proCasp7 act 0, PLCb3 inh -12 and HGIII-sPLA2 inh -1.
`CC1CCc2c(C(=O)Nc3ccc(N4CCOCC4)cc3)csc2C1` (stereo unspecified) gave PLCg1 inh -4, proCasp3 act -3, proCasp7 act 0, PLCb3 inh -8 and HGIII-sPLA2 inh 7.
CCCCCc1ccc(NC(=O)O[C@@H]2CC[C@@]34CCCN3C(=O)CCC[C@H]4C2)cc1 was read as PLCg1 inh 0, PLCb3 inh -1 and HGIII-sPLA2 inh -7.
`O=C(Nc1ccc(Br)cc1)C1CCCN(S(=O)(=O)c2cccnc2)C1` (stereo unspecified) gave PLCg1 inh 5, proCasp3 act -5, proCasp7 act 5, PLCb3 inh 11*, HGIII-sPLA2 inh 1, PLCgamma1 ctr 1 and PLCb3 confirm 4.
Screening CCCC/C=C1/[C@@H](c2ccc(Cl)cc2)N(Cc2ccc3c(c2)OCO3)C2=N[C@@H](c3ccccc3)CC(=O)N21 returned PLCg1 inh -3, PLCb3 inh 2 and HGIII-sPLA2 inh 0.
`CC(c1nccs1)N(C)C(=O)CCc1nnc(CCc2ccccc2)o1` (stereo unspecified) gave PLCg1 inh 12*, proCasp3 act 2, proCasp7 act 0, PLCb3 inh 3, HGIII-sPLA2 inh 9, PLCgamma1 ctr 2 and PLCb3 confirm -2.
Screening COc1ccc(NC(=O)CSc2nnc(C)n2C2CC2)cc1S(=O)(=O)N1CCOCC1 returned PLCg1 inh 9.8*, proCasp3 act -5, proCasp7 act -7, PLCb3 inh -1, HGIII-sPLA2 inh -7, PLCgamma1 ctr -5 and PLCb3 confirm -1.
For O=C1OCC2=C1C(c1ccccc1)CC(=O)N2c1ccc(F)cc1 (stereo unspecified) the results were PLCg1 inh 11*, proCasp3 act 1, proCasp7 act 4, PLCb3 inh 2, HGIII-sPLA2 inh -5, PLCgamma1 ctr 0 and PLCb3 confirm 2.
O=C1C=C(NCc2ccc(Cl)cc2)CC(c2ccco2)C1 (stereo unspecified) was read as PLCg1 inh 11*, proCasp3 act 7, proCasp7 act 7, PLCb3 inh 0, HGIII-sPLA2 inh 1, PLCgamma1 ctr -10 and PLCb3 confirm -6.
For CCCNC(=O)COC(=O)CCC(=O)c1ccc(F)cc1 the results were PLCg1 inh 9.8*, proCasp3 act -5, proCasp7 act -1, PLCb3 inh 7, HGIII-sPLA2 inh 6, PLCgamma1 ctr -2 and PLCb3 confirm -7.
`CCC(Cc1ccccc1)NC(=O)C1CCN(S(=O)(=O)c2ccc3c(c2)CC(C)N3C(C)=O)CC1` (stereo unspecified) gave PLCg1 inh 12*, proCasp3 act 4, proCasp7 act -1, PLCb3 inh 5, HGIII-sPLA2 inh 1, PLCgamma1 ctr 1 and PLCb3 confirm -2.
`C[C@@H]1CC=C[C@@H]2[C@H]1C(=O)N(Cc1ccccc1)[C@H]2c1cccc(Br)c1` gave PLCg1 inh 12*, proCasp3 act -5, proCasp7 act 9, PLCb3 inh 4, HGIII-sPLA2 inh 12, PLCgamma1 ctr 0 and PLCb3 confirm 0.
`OCCC1CN(Cc2cccc3nonc23)CCN1Cc1ccsc1` (stereo unspecified) gave PLCg1 inh 10*, proCasp3 act 4, proCasp7 act 13, PLCb3 inh 3, HGIII-sPLA2 inh 3, PLCgamma1 ctr 1 and PLCb3 confirm 0.
Cc1[nH]n(-c2ccccc2)c(=O)c1C(c1ccc(O)c([N+](=O)[O-])c1)c1c(C)[nH]n(-c2ccccc2)c1=O was read as PLCg1 inh 22*, proCasp3 act -19, proCasp7 act -25, PLCb3 inh 10, HGIII-sPLA2 inh -6, PLCgamma1 ctr -3 and PLCb3 confirm -2.
Clc1cc(Br)ccc1OCCOCCN1CCCC1 was read as PLCg1 inh 2, proCasp3 act -2, proCasp7 act -6, PLCb3 inh -1 and HGIII-sPLA2 inh 2.
CCCCOC(=O)CSc1nc(N)c(C#N)c(-c2ccc(OCC)cc2)c1C#N was read as PLCg1 inh -1, proCasp3 act 2, proCasp7 act 20, PLCb3 inh -2 and HGIII-sPLA2 inh 5.
`COc1cccc(NC(=O)c2ccccc2Oc2ccccc2)c1` gave PLCg1 inh 9.8*, proCasp3 act 3, proCasp7 act 1, PLCb3 inh -5, HGIII-sPLA2 inh -14, PLCgamma1 ctr -10 and PLCb3 confirm -8.
Screening CCOC(=O)/C(C#N)=C1/C=CN(c2ccc(C)cc2)C=N1 returned PLCg1 inh 13*, proCasp3 act -4, proCasp7 act 5, PLCb3 inh 12*, HGIII-sPLA2 inh 1, PLCgamma1 ctr -5 and PLCb3 confirm 1.
Screening COc1cc(/C=N/NC(=O)C(Cc2c[nH]c3ccccc23)NC(=O)OCC(C)C)cc([N+](=O)[O-])c1O (stereo unspecified) returned PLCg1 inh 8, proCasp3 act -13, proCasp7 act -12, PLCb3 inh 6 and HGIII-sPLA2 inh -41.

Screens from PubChem BioAssay.
